Data set [1] concerns Mus musculus. The data set can be described thus: Hepatotoxicity in ICR mouse assessed as increase in ALP level at 30 mg/kg, po for 7 days. Also on record: dose 30 mg/kg, route oral. The format is toxicity, organism-based. As to conditions: in vivo, 168 h. The procedure, abridged:
(§1)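 Male ICR mice, 6−7 weeks old, four per cage, grouped by body weight. Oral 30 mg/kg or vehicle (1% ethanol/0.5% CMC in water, 10 mL/kg) once daily for 7 days, body weight recorded daily. After overnight fasting, mice were weighed under ether, and liver was removed and weighed. Serum was analysed on a dry-chemistry analyser for TG, TCHO, ALP, CRE, BUN and other markers. n = 7−23, ANOVA.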

Data set [2] addresses T1, Retinoic acid receptor RXR-beta (Homo sapiens) (UniProt P28702).
T1 sequence (whole entry): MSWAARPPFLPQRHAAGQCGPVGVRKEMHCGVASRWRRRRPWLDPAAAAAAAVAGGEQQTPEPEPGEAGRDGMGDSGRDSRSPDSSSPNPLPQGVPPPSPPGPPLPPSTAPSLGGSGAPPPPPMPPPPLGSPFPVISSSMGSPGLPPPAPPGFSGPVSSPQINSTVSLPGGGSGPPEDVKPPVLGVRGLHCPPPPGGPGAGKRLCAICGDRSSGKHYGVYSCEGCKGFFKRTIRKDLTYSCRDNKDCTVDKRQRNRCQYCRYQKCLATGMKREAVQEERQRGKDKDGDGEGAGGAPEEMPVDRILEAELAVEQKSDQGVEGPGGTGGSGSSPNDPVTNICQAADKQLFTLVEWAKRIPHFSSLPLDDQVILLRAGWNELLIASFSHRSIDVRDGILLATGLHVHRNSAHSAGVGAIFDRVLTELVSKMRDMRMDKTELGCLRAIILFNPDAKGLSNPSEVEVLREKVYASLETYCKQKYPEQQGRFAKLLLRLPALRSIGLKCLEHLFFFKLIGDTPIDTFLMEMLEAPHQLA
Kind of data set: Partial agonist activity at RXRbeta (unknown origin) by luciferase reporter gene assay relative to LGD1069. (In general: Reporter assays use an easily measured gene product as a stand-in for the process of interest.)

Data set [3] has as its system Mus musculus. The data set can be described thus: Toxicity in ICR mouse assessed as development of hepatomegaly at 30 mg/kg/day, po for 7 days. It is filed as organism-based. Also on record: route oral. As to conditions: in vivo, 168 h. The gist of the method: as §1
Data set [4] has as its target T2, Retinoic acid receptor beta (Homo sapiens) (UniProt P10826).
T2 sequence (whole entry): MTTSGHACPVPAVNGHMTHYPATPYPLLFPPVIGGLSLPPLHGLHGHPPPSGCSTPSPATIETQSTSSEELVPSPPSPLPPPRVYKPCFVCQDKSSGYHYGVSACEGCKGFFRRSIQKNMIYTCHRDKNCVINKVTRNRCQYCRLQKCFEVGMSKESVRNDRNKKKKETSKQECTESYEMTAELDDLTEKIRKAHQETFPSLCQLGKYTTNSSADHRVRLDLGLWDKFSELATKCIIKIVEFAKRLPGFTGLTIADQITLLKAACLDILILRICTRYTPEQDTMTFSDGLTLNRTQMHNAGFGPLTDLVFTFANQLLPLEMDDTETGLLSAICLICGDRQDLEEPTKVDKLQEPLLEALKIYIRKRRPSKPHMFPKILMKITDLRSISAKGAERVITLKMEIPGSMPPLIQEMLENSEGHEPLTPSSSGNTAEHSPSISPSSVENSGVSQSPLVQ
The data set can be described thus: Transactivation of RARbeta (unknown origin) by luciferase reporter gene assay relative to Am80.

Data set [5] concerns the target T3, Oxysterols receptor LXR-alpha (Homo sapiens) (UniProt Q13133).
T3 sequence (whole entry): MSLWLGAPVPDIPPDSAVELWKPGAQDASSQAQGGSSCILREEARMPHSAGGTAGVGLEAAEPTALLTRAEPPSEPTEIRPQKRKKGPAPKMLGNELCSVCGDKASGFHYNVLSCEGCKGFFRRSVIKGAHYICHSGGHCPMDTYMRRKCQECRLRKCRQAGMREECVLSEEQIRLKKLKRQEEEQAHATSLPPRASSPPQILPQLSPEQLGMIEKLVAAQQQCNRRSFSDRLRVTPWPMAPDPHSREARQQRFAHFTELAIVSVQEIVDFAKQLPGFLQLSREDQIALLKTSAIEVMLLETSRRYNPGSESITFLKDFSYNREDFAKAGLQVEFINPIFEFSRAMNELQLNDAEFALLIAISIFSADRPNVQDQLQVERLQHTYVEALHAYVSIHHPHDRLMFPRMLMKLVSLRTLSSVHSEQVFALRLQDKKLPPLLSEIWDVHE
The data set can be described thus: Transactivation of LXRalpha (unknown origin) by luciferase reporter gene assay relative to carba-T0901317. The procedure, abridged: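 Heterodimer luciferase assay in COS-1 cells cotransfected with RXRα (0.5 μg), partner receptor (PPARγ or LXRα, 0.5 μg) and partner response element reporter (4.0 μg), plus SEAP. Compound (DMSO below 1%) was added with seeding at about 2.0 × 10⁴ cells/well, then 18 h at 37 °C, 5% CO2. Luciferase was normalized to SEAP. Triplicates, three runs.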

The target of data set [6] is T4, Retinoic acid receptor RXR-alpha (Homo sapiens, UniProt P19793).
T4 sequence (P19793 whole entry): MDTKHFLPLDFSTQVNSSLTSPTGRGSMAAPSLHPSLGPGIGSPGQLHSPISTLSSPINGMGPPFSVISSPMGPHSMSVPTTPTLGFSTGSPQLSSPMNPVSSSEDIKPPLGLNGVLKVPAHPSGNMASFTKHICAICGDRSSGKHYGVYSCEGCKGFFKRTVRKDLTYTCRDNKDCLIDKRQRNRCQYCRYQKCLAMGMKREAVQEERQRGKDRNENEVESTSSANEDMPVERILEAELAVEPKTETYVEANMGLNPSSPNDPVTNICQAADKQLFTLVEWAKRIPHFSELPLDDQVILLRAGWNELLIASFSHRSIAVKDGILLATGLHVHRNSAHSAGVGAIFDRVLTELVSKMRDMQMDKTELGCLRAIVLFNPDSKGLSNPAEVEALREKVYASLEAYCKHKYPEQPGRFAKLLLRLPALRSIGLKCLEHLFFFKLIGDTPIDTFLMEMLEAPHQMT
The data set can be described thus: Partial agonist activity at RXRalpha (unknown origin) expressed in COS1 cells after 18 hrs by luciferase reporter gene assay. It is filed as cell-based, COS-1. The procedure, abridged:
(§2)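 COS-1 cells in DMEM with 10% FBS at 37 °C, 5% CO2, transfected with RXRα, an RXR-response-element luciferase reporter and a SEAP background vector. Cells were seeded at about 2.0 × 10⁴ per well with compound (DMSO below 1%) for 18 h. Luciferase was normalized to SEAP and expressed relative to 1 μM reference RXR full agonist as 100%. EC50 came from full dose-response curves. Triplicates, at least three experiments.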

Data set [7] has as its target T5, Retinoic acid receptor RXR-alpha (Homo sapiens) (UniProt P19793).
T5 sequence (whole entry): T4 sequence (P19793 whole entry)
Kind of data set: Transactivation of RXRalpha (unknown origin) expressed in COS1 cells at 1 uM after 18 hrs by luciferase reporter gene assay relative to bexarotene. The format is cell-based. As to conditions: COS-1. The gist of the method: as §2

This is an account of results in ChEMBL document CHEMBL2331224 (J Med Chem, 2013).

Active and inactive are the calls of the source. No cut-off for these calls is given here.

One may read the EC50 as the concentration that produces a half-maximal response. For `Cc1cc2c(cc1-n1c(C(F)(F)F)nc3cc(C(=O)O)ccc31)C(C)(C)CCC2(C)C`, the Activity entry with Mus musculus [1] and in the data set with Mus musculus [3] was “Toxic” in each case. The outcome in data set [2], in data set [4] and in data set [5] was Active. The molecule also came in with an EC50 in data set [6] of 15 nM. The Efficacy in data set [7] came out at 65%.
